# Measured values collected from several papers.
# Lines come from different studies, so protocols differ.
SMILES,assay,system,setting,quantity,value
CC1(C)NC(=O)N(c2ccc(F)c(F)c2)C1=O,metabolic stability,"mouse, liver microsomes",,microsomal CLint,7 µL/min/mg
Cc1cc(S(=O)(=O)N[C@]2(C)C[C@H](N3CCN(CC4CCN(c5ccc6c(c5F)n(C)c(=O)n6C5CCC(=O)NC5=O)CC4)CC3)C2)ccc1Nc1ncc(C(F)(F)F)c(N2CCC[C@](C)(O)C2)n1 (some centres unmarked),,"rat, plasma","intravenous, 2 mg/kg",Vd,42 L/kg
CC(C)n1ncc2c(C(=O)NCC3(F)CNC3)cc(C3CC3)nc21,metabolic stability,"mouse, liver microsomes",,scaled CLint,78.2 mL/min/kg
O=c1c2c([nH]c3ccc(Oc4ccc(OC(F)(F)F)cc4)cc13)CCCC2,metabolic stability,"mouse, liver microsomes","1 µM, pH 7.4",microsomal CLint,39 µL/min/mg
CC(C)c1cc(C(=O)NCCN)c2cnn(C(C)C)c2n1,metabolic stability,"mouse, liver microsomes",,scaled CLint,< 38 mL/min/kg
CNS(=O)(=O)c1ccc(Nc2ncc(C(F)(F)F)c([C@H]3CC[C@@](C)(O)CC3)n2)c(C)c1,,"rat, plasma","intravenous, 2 mg/kg",Vd,1 L/kg
CC(C)n1ncc2c(C(=O)NCC(C)(C)N(C)C)cc(C3CC3)nc21,metabolic stability,"mouse, liver microsomes",,scaled CLint,120 mL/min/kg
CCCN(CCC)CCOc1ccc2c(=O)c3c([nH]c2c1)CCCC3,metabolic stability,"mouse, liver microsomes","1 µM, pH 7.4",microsomal CLint,51.9 µL/min/mg
Cc1cc(S(=O)(=O)NC2CC(N3CCN(CC4CCN(c5ccc6c(c5F)n(C)c(=O)n6C5CCC(=O)NC5=O)CC4)CC3)C2)ccc1Nc1ncc(C(F)(F)F)c(N2CCCC(C)(O)C2)n1 (centres unmarked),,"rat, plasma","intravenous, 2 mg/kg",Vd,18 L/kg
CC(C)n1ncc2c(C(=O)NC(C)(C)CN)cc(C3CC3)nc21,metabolic stability,"mouse, liver microsomes",,scaled CLint,75.6 mL/min/kg
O=c1c2ccc(Oc3cccc(OC(F)(F)F)c3)cc2[nH]c2cc(Cl)cc(F)c12,metabolic stability,"mouse, liver microsomes","1 µM, pH 7.4",microsomal CLint,24.3 µL/min/mg
C[C@H]1Oc2cc(cnc2N)-c2c(nn(C)c2C#N)CN(C)C(=O)c2ccc(F)cc21,,"male Sprague-Dawley rat, plasma","oral, 10 mg/kg, single dose",Vd/F,37 L/kg
O=c1c2ccc(OCc3ccc(C(F)(F)F)cc3)cc2[nH]c2cc(Cl)cc(F)c12,metabolic stability,"mouse, liver microsomes","1 µM, pH 7.4",microsomal CLint,6.76 µL/min/mg
CC1(C)NC(=O)N(c2ccc(F)c(S(C)(=O)=O)c2)C1=O,metabolic stability,"mouse, liver microsomes",,microsomal CLint,< 7 µL/min/mg
